Experimental data taken from ChEMBL document CHEMBL3272036, “Reactions of 2-acyloxyisobutyryl halides with nucleosides. Synthesis and biological evaluation of some 3"-acyl and 3',5'-diacyl derivatives of 1-beta-D-arabinofuranosylcytosine” (J Med Chem, 1976).
In brackets after ≈: the same amount, converted by molar mass. Activity calls are given as the source filed them. The calls are words filed in the database; no cut-off is given here.

What was measured:
L1210 [1] = test: Antitumor activity against mouse L1210 cells allografted in BDF1 mouse assessed as survival at 200 mg/kg, ip administered as single dose measured on day 30 relative to vehicle-treated control; assay type: functional, organism-based; set-up: dose 200 mg/kg
How it was run: (§1)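 Leukemic L1210 cells were introduced into mice. Each compound was then given as a single intraperitoneal injection 24 h later. Activity is expressed as % increase in life span (ILS), with the count of 30-day survivors per group. Doses tested were 100, 200, 500 and 1000 mg/kg.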

L1210 [2] = test: Antitumor activity against mouse L1210 cells allografted in BDF1 mouse assessed as survival at 500 mg/kg, ip administered as single dose measured on day 30 relative to vehicle-treated control; assay type: functional, organism-based; set-up: dose 500 mg/kg; how it was run: as §1
L1210 [3] = test: Antitumor activity against mouse L1210 cells allografted in BDF1 mouse assessed as survival at 1000 mg/kg, ip administered as single dose measured on day 30 relative to vehicle-treated control; assay type: functional, organism-based; set-up: dose 1000 mg/kg; how it was run: as §1
L1210 [4] = test: Antitumor activity against mouse L1210 cells allografted in ip dosed mouse administered as single dose relative to vehicle-treated control; assay type: functional; how it was run: as §1
L1210 [5] = test: Chemotherapeutic index, ratio of ILSmax for antitumor activity against mouse L1210 cells allografted in BDF1 mouse to ILS30 for antitumor activity against mouse L1210 cells allografted in BDF1 mouse; assay type: functional
How it was run: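 Dose-response curves were determined in L1210-bearing mice, each receiving a single ip injection 24 h after leukemic cell introduction. Chemotherapeutic index = the dose producing maximum % ILS divided by the dose giving 30% ILS.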

L1210 [6] = test: Antitumor activity against mouse L1210 cells allografted in BDF1 mouse assessed as increase in life span at 100 mg/kg, ip administered as single dose relative to vehicle-treated control; assay type: functional; settings: route intraperitoneal
How it was run: (§2)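 Single intraperitoneal injection given 24 h after the leukemic cells were introduced, at 100, 200, 500 or 1000 mg/kg. Read-out is % increase in life span (ILS), with the count of 30-day survivors per group recorded (group sizes 7–8 mice).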

HeLa = test: Cytotoxicity against human HeLa cells after 48 hrs by Coulter counter analysis; assay type: functional; settings: read-out: ED50 (the source's name)
Vaccinia virus = test: Antiviral activity against Vaccinia virus IHD infected in African green monkey BGM cells assessed as plaque reduction measured on day 5 by disk diffusion assay; assay type: functional; settings: Orthopoxvirus vaccinia, 120 h, read-out: ED50 (the source's name)
Herpesviridae sp. = test: Antiviral activity against Herpes Simplex virus HF infected in African green monkey BGM cells assessed as plaque reduction measured on day 5 by disk diffusion assay; assay type: functional; settings: 120 h, read-out: ED50 (the source's name)
L1210 [7] = test: Antitumor activity against mouse L1210 cells allografted in BDF1 mouse assessed as increase in life span at 200 mg/kg, ip administered as single dose relative to vehicle-treated control; assay type: functional; settings: route intraperitoneal; how it was run: as §2
L1210 [8] = test: Antitumor activity against mouse L1210 cells allografted in BDF1 mouse assessed as increase in life span at 500 mg/kg, ip administered as single dose relative to vehicle-treated control; assay type: functional; settings: route intraperitoneal; how it was run: as §2
L1210 [9] = test: Antitumor activity against mouse L1210 cells allografted in BDF1 mouse assessed as increase in life span at 1000 mg/kg, ip administered as single dose relative to vehicle-treated control; assay type: functional; settings: route intraperitoneal; how it was run: as §2
L1210 [10] = test: Antitumor activity against mouse L1210 cells allografted in BDF1 mouse assessed as survival at 100 mg/kg, ip administered as single dose measured on day 30 relative to vehicle-treated control; assay type: functional, organism-based; set-up: dose 100 mg/kg; how it was run: as §1
L1210 [11] = test: Antitumor activity against mouse L1210 cells allografted in BDF1 mouse assessed as survival at 50 mg/kg, ip administered as single dose measured on day 30 relative to vehicle-treated control; assay type: functional, organism-based; set-up: dose 50 mg/kg

| Compound | Activity (L1210 [1]) | Activity (L1210 [2]) | Activity (L1210 [3]) | ILS30 (L1210 [4]) [mg/kg] | ILSmax (L1210 [4]) [mg/kg] | Ratio (L1210 [5]) | ILS at 100 mg/kg (L1210 [6]) [%] | EC50 (HeLa) [µg/mL] | EC50 (Vaccinia virus) [nM] | EC50 (Herpesviridae sp.) [nM] | ILS at 200 mg/kg (L1210 [7]) [%] | ILS at 500 mg/kg (L1210 [8]) [%] | ILS at 1000 mg/kg (L1210 [9]) [%] | Activity (L1210 [10]) | Activity (L1210 [11]) |
| --- | --- | --- | --- | --- | --- | --- | --- | --- | --- | --- | --- | --- | --- | --- | --- |
| CCCCCCCCCCCCCCCC(=O)O[C@H]1[C@H](O)[C@H](n2ccc(N)nc2=O)O[C@@H]1CO | Active | inactive | inactive | 1 | 200 | 200 | > 295 | 0.24 (≈ 0.498 µM) | 140 | 670 | > 295 | -20 | -19 | Active | – |
| CCCCCCCC(=O)O[C@H]1[C@H](O)[C@H](n2ccc(N)nc2=O)O[C@@H]1CO | inactive | inactive | inactive | – | – | – | 34 | 0.1 (≈ 0.271 µM) | 110 | 640 | 48 | 37 | 11 | inactive | – |
| CCCCCCCC/C=C\CCCCCCCC(=O)OC[C@H]1O[C@@H](n2ccc(N)nc2=O)[C@@H](O)[C@@H]1OC(=O)CCCCCCC/C=C\CCCCCCCC.Cl | – | – | – | – | – | – | 70 | 1.1 | 17500 | > 30000 | > 190 | – | – | – | inactive |
| CCCCCCCCCC(=O)O[C@H]1[C@H](O)[C@H](n2ccc(N)nc2=O)O[C@@H]1CO | – | – | inactive | 5 | 150 | 30 | > 241 | 0.09 (≈ 0.226 µM) | 100 | 340 | > 224 | > 161 | -23 | – | – |
| CCCCCC(=O)O[C@H]1[C@H](O)[C@H](n2ccc(N)nc2=O)O[C@@H]1CO | inactive | – | – | – | – | – | 5 | 0.05 (≈ 0.146 µM) | 480 | 1500 | 21 | – | – | – | inactive |
| CCCCCCCCCCCCCCCCCCCCCC(=O)O[C@H]1[C@H](O)[C@H](n2ccc(N)nc2=O)O[C@@H]1CO | – | – | Active | 2 | 2000 | 1000 | > 200 | 1.1 (≈ 1.94 µM) | > 30000 | > 30000 | > 215 | – | > 240 | – | – |
| CCCCCCCC/C=C/CCCCCCCC(=O)OC[C@H]1O[C@@H](n2ccc(N)nc2=O)[C@@H](O)[C@@H]1OC(=O)CCCCCCC/C=C/CCCCCCCC | – | – | – | – | – | – | 14 | 2.5 (≈ 3.24 µM) | > 30000 | > 30000 | > 253 | – | – | – | inactive |
| Nc1ccn([C@@H]2O[C@H](CO)[C@@H](O)[C@@H]2O)c(=O)n1 [CYTARABINE] | inactive | inactive | inactive | – | – | – | 8 | 0.05 (≈ 0.206 µM) | 70 | 160 | 7 | 16 | 34 | inactive | – |
| CCCCCCCCCCCCCCCCCCCCCC(=O)OC[C@H]1O[C@@H](n2ccc(N)nc2=O)[C@@H](O)[C@@H]1O | Active | Active | inactive | 1 | 500 | 500 | > 228 | 0.04 (≈ 0.0707 µM) | 450 | 12000 | > 295 | > 295 | 45 | – | – |
| CCCCCCCCCC(=O)OC[C@H]1O[C@@H](n2ccc(N)nc2=O)[C@@H](O)[C@@H]1O | – | – | – | 20 | 500 | 25 | 59 | 0.1 (≈ 0.252 µM) | 180 | 860 | > 114 | > 122 | -45 | inactive | – |
| CCCCCCCC/C=C\CCCCCCCCCCCC(=O)O[C@H]1[C@H](O)[C@H](n2ccc(N)nc2=O)O[C@@H]1CO | Active | inactive | inactive | – | – | – | > 280 | 0.16 (≈ 0.284 µM) | 17500 | > 30000 | > 280 | -34 | – | Active | – |
| CCCCCCCCCCCCCCCC(=O)OC[C@H]1O[C@@H](n2ccc(N)nc2=O)[C@@H](O)[C@@H]1O | – | inactive | – | 2 | 150 | 75 | > 257 | 0.08 (≈ 0.166 µM) | 300 | 1140 | > 224 | -40 | – | Active | – |
| CCCCCCCCCCCC(=O)O[C@H]1[C@H](O)[C@H](n2ccc(N)nc2=O)O[C@@H]1CO | – | – | inactive | – | – | – | > 258 | 0.08 (≈ 0.188 µM) | 50 | 250 | > 257 | – | -28 | – | Active |
